Results on 6 molecules are retold here after ChEMBL document CHEMBL1255276, “Reliability of the WIDERYST susceptibility testing system for detection of in vitro antifungal resistance in yeasts” (2008).

≈ marks a conversion by molar mass, not a printed value.

What all share (type): functional
Experiment [1] has as its system Pichia kudriavzevii. Description: Antifungal activity against Candida krusei ATCC 6258 by CLSI M27-A2 microdilution method. For orientation: Broth dilution looks for growth in wells or tubes with falling amounts of substance.
Experiment [2] concerns Pichia kudriavzevii. Description: Antifungal activity against Candida krusei ATCC 6258 by AFST-EUCAST method. An outline of the steps: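 AFST-EUCAST microdilution standard for fermentative yeasts (document 7.1). The medium was RPMI 1640 with 2% glucose in flat-bottomed plates, and the inoculum was 10^5 CFU/ml. Endpoints were read spectrophotometrically at 24 and 48 h. The MIC was the lowest concentration giving ≥90% growth reduction versus the drug-free control for AMB, or a 50% OD reduction for 5FC and azoles. Run as a quality-control strain in each set.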

Experiment [3] deals with Pichia kudriavzevii. Nature of the experiment: Antifungal activity against Candida krusei ATCC 6258 by WIDERYST method.
In experiment [4] the test system is Candida parapsilosis. Nature of the experiment: Antifungal activity against Candida parapsilosis ATCC 22019 by AFST-EUCAST method. The note with it: Lodderomyces parapsilosis. An outline of the steps: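 Microdilution per AFST-EUCAST 7.1, with the strain run as a quality control in each set. RPMI 1640 plus 2% glucose, inoculum 10^5 CFU/ml, flat-bottomed plates. Read spectrophotometrically at 24 and 48 h. MIC endpoint is the lowest concentration giving ≥90% growth reduction versus the drug-free control for AMB, and 50% OD reduction for 5FC and azoles.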

For experiment [5], the system named is Candida parapsilosis. Description: Antifungal activity against Candida parapsilosis ATCC 22019 by CLSI M27-A2 microdilution method. The note with it: Lodderomyces parapsilosis.
For experiment [6], the system named is Candida parapsilosis. Nature of the experiment: Antifungal activity against Candida parapsilosis ATCC 22019 by WIDERYST method. The note with it: Lodderomyces parapsilosis. An outline of the steps: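 Commercial 96-well panels with lyophilized drugs, the strain serving as a quality control. Ranges: FLC and 5FC 128–0.06 µg/ml; AMB, ITC, VRC and KTC 8–0.004 µg/ml. Inoculum 1 x 10^5 to 5 x 10^5 CFU/ml, 35°C, 24 h, no CO2, plus 24 h if no growth. Video-image read; MIC is 90% (AMB) or 50% (others) growth reduction versus the positive control.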

On to `CCC(C)n1ncn(-c2ccc(N3CCN(c4ccc(OCC5COC(Cn6cncn6)(c6ccc(Cl)cc6Cl)O5)cc4)CC3)cc2)c1=O` (stereo unspecified) [ITRACONAZOLE], for which the MIC (in general, the lowest concentration found to suppress growth) turned out to be 0.12 µg/mL (≈ 0.17 µM) in experiment [1]; 0.06 µg/mL (≈ 0.085 µM) in experiment [2]; 0.06 µg/mL (≈ 0.085 µM) in experiment [3]; 0.03 µg/mL (≈ 0.0425 µM) in experiment [4]; 0.12 µg/mL (≈ 0.17 µM) in experiment [5]; 0.03 µg/mL (≈ 0.0425 µM) in experiment [6].

On to `C[C@@H](c1ncncc1F)[C@](O)(Cn1cncn1)c1ccc(F)cc1F` [VORICONAZOLE], for which the minimum inhibitory concentration (MIC) in experiment [1] was 0.06 µg/mL (≈ 0.172 µM); in experiment [2] it was 0.06 µg/mL (≈ 0.172 µM); in experiment [3], 0.06 µg/mL (≈ 0.172 µM); in experiment [4], 0.03 µg/mL (≈ 0.0859 µM); in experiment [5] it was 0.03 µg/mL (≈ 0.0859 µM); in experiment [6] it was 0.01 µg/mL (≈ 0.0286 µM).

As to `Nc1nc(=O)[nH]cc1F` [FLUCYTOSINE], the minimal inhibitory concentration (MIC) in experiment [1] is 4 µg/mL (≈ 31 µM); in experiment [2] it was 1 µg/mL (≈ 7.75 µM); in experiment [3], 2 µg/mL (≈ 15.5 µM); in experiment [4], 0.12 µg/mL (≈ 0.93 µM); in experiment [5] it was 0.12 µg/mL (≈ 0.93 µM); in experiment [6], 0.06 µg/mL (≈ 0.465 µM).

For `C[C@@H]1[C@H](O)[C@@H](C)/C=C/C=C/C=C/C=C/C=C/C=C/C=C/[C@H](O[C@@H]2O[C@H](C)[C@@H](O)[C@H](N)[C@@H]2O)C[C@@H]2O[C@](O)(C[C@@H](O)C[C@@H](O)[C@H](O)CC[C@@H](O)C[C@@H](O)CC(=O)O[C@H]1C)C[C@H](O)[C@H]2C(=O)O` [AMPHOTERICIN B], the MIC in experiment [1] was determined as 0.5 µg/mL (≈ 0.541 µM); in experiment [2], 0.12 µg/mL (≈ 0.13 µM); in experiment [3] it was 0.12 µg/mL (≈ 0.13 µM); in experiment [4], 0.12 µg/mL (≈ 0.13 µM); in experiment [5], 0.25 µg/mL (≈ 0.271 µM); in experiment [6], 0.06 µg/mL (≈ 0.0649 µM).

For the molecule `OC(Cn1cncn1)(Cn1cncn1)c1ccc(F)cc1F` [FLUCONAZOLE], the MIC in experiment [1] came to 16 µg/mL (≈ 52.2 µM); in experiment [2], 8 µg/mL (≈ 26.1 µM); in experiment [3], 8 µg/mL (≈ 26.1 µM); in experiment [4], 1 µg/mL (≈ 3.27 µM); in experiment [5] it was 1 µg/mL (≈ 3.27 µM); in experiment [6], 0.5 µg/mL (≈ 1.63 µM).

In the case of `CC(=O)N1CCN(c2ccc(OCC3COC(Cn4ccnc4)(c4ccc(Cl)cc4Cl)O3)cc2)CC1` (stereo unspecified) [KETOCONAZOLE], the minimal inhibitory concentration (MIC) came to 0.12 µg/mL (≈ 0.226 µM) in experiment [1]; 0.06 µg/mL (≈ 0.113 µM) in experiment [2]; 0.12 µg/mL (≈ 0.226 µM) in experiment [3]; 0.01 µg/mL (≈ 0.0188 µM) in experiment [4]; 0.03 µg/mL (≈ 0.0565 µM) in experiment [5]; 0.01 µg/mL (≈ 0.0188 µM) in experiment [6].
